From ChEMBL document CHEMBL4673366, “Cyclic Phosphopantothenic Acid Prodrugs for Treatment of Pantothenate Kinase-Associated Neurodegeneration” (J Med Chem, 2020) come the findings set out here.

Series [1] in a line: Induction of Coenzyme A regeneration in human IMR-32 PANK2 knockdown cells at 50 uM for 24 hrs by HPLC analysis relative to control. It is filed as functional. Summed up: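 PANK2-knockout neuroblastoma cells were grown in MEM with 10% FBS and 1 µg/mL puromycin and seeded at 0.2×10⁶ cells/well. After 72 h, they were dosed at 50 µM in DMSO (final 0.1%) at 37 °C. Washed, frozen pellets were reconstituted in ammonium acetate (pH 5.1) with internal standard, and free CoA was measured by LC-MS/MS. Intracellular volume was taken as 2 µL/10⁶ cells; results are fold over vehicle-treated cells.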

Series [2] is described as follows: Stability of compound in human whole blood assessed as half life. It is filed as ADME, tissue-based.
Series [3] can be described thus: Stability of compound in human hepatocytes assessed as half life. It is filed as ADME, cell-based, Hepatocyte.
Series [4] in a line: Apparent permeability in porcine brain endothelial cells. To be noted: pig. It is filed as ADME, cell-based, Sus scrofa, Endothelial cell.
Series [5] is described as follows: Increase in free coenzyme A level in C57BL6 mouse brain at 500 mg/kg, po administered as single dose measured after 24 hrs UPLC quadrupole-time-of-flight mass spectrometry (Rvb =0%). It is filed as functional. Summed up: (§1)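 C57BL6 mice, three per time point, received one oral 500 mg/kg dose of isotopically labeled prodrug, and brains were taken at 0, 1, 6 and 24 h. Brains were homogenized in water (3 mL/g), protein was precipitated with MeOH, and dried supernatant was reconstituted in 10 mM ammonium acetate (pH ~5). Analysis was UPLC-QTOF MS in positive ESI, scoring labeled CoA (+6, +4 amu) as a share of free CoA.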

A short description of series [6]: Increase in free coenzyme A level in C57BL6 mouse brain at 500 mg/kg, po administered as single dose measured after 6 hrs UPLC quadrupole-time-of-flight mass spectrometry (Rvb =0%). It is filed as functional. Summed up: as §1
The nature of series [7]: Increase in free coenzyme A level in C57BL6 mouse brain at 500 mg/kg, po administered as single dose measured after 1 hr UPLC quadrupole-time-of-flight mass spectrometry (Rvb =0%). Type of series: functional. Summed up: as §1

Regarding `COC(=O)CCNC(=O)[C@@H]1O[P@](=O)(Oc2ccccc2C(=O)OC)OCC1(C)C`, in series [1], the “fold change (FC)” value was 4.

In the case of `COC(=O)CCNC(=O)[C@@H]1O[P@](=O)(OCOC(=O)c2cc(C)nn2C)OCC1(C)C` (relative stereo), the half-life in series [2] was less than 9.6 min.

Turning to `COC(=O)CCNC(=O)[C@@H]1OP(=O)(OCOC(=O)c2ccccc2)OCC1(C)C` (mixture of isomers), the “fold change (FC)” value in series [1] amounted to 278.

Consider `COC(=O)CCNC(=O)[C@@H]1O[P@@](=O)(Oc2ccc(F)cc2)OCC1(C)C`, for which, in series [1], the “fold change (FC)” value came out at 2.

As for `COC(=O)CCNC(=O)[C@@H]1OP(=O)(OCOC(=O)c2cnccn2)OCC1(C)C` (mixture of isomers), the “fold change (FC)” value in series [1] is recorded as 77.

On to `COC(=O)CCNC(=O)[C@@H]1OP(=O)(OCOC(=O)c2ocnc2C)OCC1(C)C` (mixture of isomers), for which the “fold change (FC)” value in series [1] is on record as 39.

For the compound `COC(=O)CCNC(=O)[C@@H]1OP(=O)(OCOC(=O)c2scnc2C(C)(C)C)OCC1(C)C` (mixture of isomers), the “fold change (FC)” value in series [1] came out at 3.

In the case of `CCc1cc(C(=O)OCO[P@]2(=O)OCC(C)(C)[C@H](C(=O)NCCC(=O)OC)O2)n(C)n1` (relative stereo), the half-life in series [2] is less than 9.6 min.

As to `COC(=O)CCNC(=O)[C@@H]1O[P@](=O)(Oc2ccc(C#N)cc2)OCC1(C)C`, the half-life in series [2] was 27.6 min. Moreover, the “fold change (FC)” value in series [1] was 7.

In the case of `COC(=O)CCNC(=O)[C@@H]1O[P@](=O)(OCOC(=O)c2cc(C(C)(C)C)n[nH]2)OCC1(C)C` (relative stereo), the half-life in series [2] was less than 9.6 min.

As for `COC(=O)CCNC(=O)[C@@H]1O[P@](=O)(Oc2ccc(C(F)(F)F)cc2)OCC1(C)C`, the half-life in series [2] is greater than 60 min. Besides, the “fold change (FC)” value in series [1] is 102.

Consider `COC(=O)CCNC(=O)[C@@H]1O[P@@](=O)(OCOC(=O)C(C)(C)C)OCC1(C)C`, for which the “fold change (FC)” value in series [1] is given as 198.

Take `COC(=O)CCNC(=O)[C@@H]1O[P@@](=O)(OCOC(=O)c2cc(C(C)(C)C)n[nH]2)OCC1(C)C`: the half-life in series [3] is 30 min; in series [2], greater than 60 min. Also, the Papp in series [4] came to 5.3 ×10⁻⁶ cm/s. For the same compound, the “fold change (FC)” value in series [1] is recorded as 101.

On to `CCc1cc(C(=O)OCO[P@@]2(=O)OCC(C)(C)[C@H](C(=O)NCCC(=O)OC)O2)n(C)n1`, for which the half-life in series [3] was 18 min; in series [2] it was no less than 58.2 min. In addition, the Papp in series [4] turned out to be 11.8 ×10⁻⁶ cm/s. In addition, the “fold change (FC)” value in series [1] came to 14.

As for `COC(=O)CCNC(=O)[C@@H]1O[P@@](=O)(OCOC(=O)c2ccnn2C)OCC1(C)C` (relative stereo), in series [2], the half-life is greater than 60 min.

Consider `COC(=O)CCNC(=O)[C@@H]1OP(=O)(OCOC(=O)c2cc(C)nn2C)OCC1(C)C` (mixture of isomers), for which the “fold change (FC)” value in series [1] turned out to be 42.

With `CC(C)(C)C(=O)OCO[P@@]1(=O)OCC(C)(C)[C@H](C(=O)NCCC(=O)O)O1`, the half-life in series [2] is greater than 60 min. The “fold change (FC)” value in series [1] is 4.

With `COC(=O)CCNC(=O)[C@@H]1O[P@@](=O)(OCOC(=O)c2cc(C)nn2C)OCC1(C)C` (relative stereo), the half-life in series [2] was greater than 60 min.

As for `CCC(CC)C(=O)OCOP1(=O)OCC(C)(C)[C@H](C(=O)NCCC(=O)OC)O1` (mixture of isomers), in series [1], the “fold change (FC)” value was determined as 369.

Consider `COC(=O)CCNC(=O)[C@@H]1OP(=O)(OCOC(=O)OC(C)C)OCC1(C)C` (mixture of isomers), for which the “fold change (FC)” value in series [1] was determined as 199.

`CCCC(=O)OCOP1(=O)OCC(C)(C)[C@H](C(=O)NCCC(=O)OC)O1` (mixture of isomers): the “fold change (FC)” value in series [1] is given as 84.

For the compound `COC(=O)CCNC(=O)[C@@H]1O[P@](=O)(OCOC(=O)C(C)(C)C)OCC1(C)C`, the “fold change (FC)” value in series [1] is 106.

With `CO[13C](=O)[13CH2][13CH2][15NH]C(=O)[C@@H]1OP(=[18O])(OCOC(=O)C(C)(C)C)OCC1(C)C` (some centres undefined), the Activity in series [5] stood at 2.1%; in series [6], 5.3%; in series [7], 0%.

`COC(=O)CCNC(=O)[C@@H]1OP(=O)(OCOC(=O)c2ccns2)OCC1(C)C` (mixture of isomers): the “fold change (FC)” value in series [1] amounted to 37.

For the compound `COC(=O)CCNC(=O)[C@@H]1O[P@](=O)(OCOC(=O)c2ccnn2C)OCC1(C)C`, the half-life in series [2] was less than 9.6 min.

For `COC(=O)CCNC(=O)[C@@H]1OP(=O)(OCOC(=O)c2cncs2)OCC1(C)C` (mixture of isomers), the “fold change (FC)” value in series [1] is on record as 88.

For the compound `COC(=O)CCNC(=O)[C@@H]1O[P@](=O)(OCOC(=O)c2scnc2C)OCC1(C)C` (relative stereo), the half-life in series [2] was less than 9.6 min.

For the compound `CC(C)(C)OC(=O)CCNC(=O)[C@@H]1OP(=O)(OCOC(=O)C(C)(C)C)OCC1(C)C` (mixture of isomers), in series [2], the half-life is greater than 60 min. In addition, the “fold change (FC)” value in series [1] was 2.

Turning to `COC(=O)CCNC(=O)[C@@H]1O[P@](=O)(OCOC(=O)c2scnc2C(C)(C)C)OCC1(C)C` (relative stereo), the half-life in series [2] is 26.4 min.

`COC(=O)CCNC(=O)[C@@H]1O[P@](=O)(Oc2ccc(F)cc2)OCC1(C)C`: the Papp in series [4] is 16 ×10⁻⁶ cm/s. In addition, the “fold change (FC)” value in series [1] is 87.

As to `CC(C)(C)C(=O)OCO[P@@]1(=O)OCC(C)(C)[C@H](C(=O)NCCC(=O)OCCc2ccccn2)O1`, the half-life in series [2] is less than 9.6 min. The “fold change (FC)” value in series [1] was determined as 100.

For the compound `COC(=O)CCNC(=O)[C@@H]1OP(=O)(OCOC(=O)c2cc(C(C)(C)C)n[nH]2)OCC1(C)C` (mixture of isomers), the “fold change (FC)” value in series [1] was 85.

As to `COC(=O)CCNC(=O)[C@@H]1OP(=O)(Oc2ccc(F)cc2)OCC1(C)C` (mixture of isomers), in series [2], the half-life is greater than 60 min.

In the case of `COC(=O)CCNC(=O)[C@@H]1O[P@@](=O)(OC(C)OC(=O)C(C)(C)C)OCC1(C)C` (some centres undefined), the “fold change (FC)” value in series [1] is reported as 3.

Consider `CC(C)(C)C(=O)OCO[P@@]1(=O)OCC(C)(C)[C@H](C(=O)NCCC(=O)OCc2cncs2)O1`, for which the half-life in series [2] is less than 9.6 min. Also, the “fold change (FC)” value in series [1] was determined as 133.

Regarding `COC(=O)CCNC(=O)[C@@H]1O[P@@](=O)(OCOC(=O)c2scnc2C)OCC1(C)C`, the half-life in series [3] was 30 min; in series [2], greater than 60 min. Further, the Papp in series [4] came out at 5.1 ×10⁻⁶ cm/s. In addition, in series [1], the “fold change (FC)” value turned out to be 40.

For `CC(C)(C)C(=O)OCO[P@@]1(=O)OCC(C)(C)[C@H](C(=O)NCCC(=O)OC2CCN(Cc3ccccc3)C2)O1` (some centres undefined), in series [2], the half-life is 11.4 min. Besides, in series [1], the “fold change (FC)” value is reported as 207.

On to `COC(=O)CCNC(=O)C1OP(=O)(Oc2ccc(F)cc2)OCC1(C)C` (mixture of isomers), for which the half-life in series [2] is greater than 60 min.

Turning to `COC(=O)CCNC(=O)[C@@H]1OP(=O)(OCOC(=O)C(C)C)OCC1(C)C` (mixture of isomers), the “fold change (FC)” value in series [1] was 92.

Take `CC(C)(C)C(=O)OCO[P@@]1(=O)OCC(C)(C)[C@H](C(=O)NCCC(=O)OCCS(C)(=O)=O)O1`: the half-life in series [2] was less than 9.6 min. Further, the “fold change (FC)” value in series [1] came to 121.

In the case of `COC(=O)CCNC(=O)[C@@H]1O[P@@](=O)(OCOC(=O)c2scnc2C(C)(C)C)OCC1(C)C` (relative stereo), the half-life in series [2] was greater than 60 min.

For the compound `CO[13C](=O)[13CH2][13CH2][15NH]C(=O)[C@@H]1OP(=O)(OCOC(=O)C(C)(C)C)OCC1(C)C` (some centres undefined), the Activity in series [5] worked out at 12.9%; in series [6], 2.7%; in series [7], 0%.

`COC(=O)CCNC(=O)[C@@H]1O[P@@](=O)(OCOC(=O)c2ocnc2C)OCC1(C)C` (relative stereo): the half-life in series [2] is 31.2 min.

`COC(=O)CCNC(=O)[C@@H]1O[P@@](=O)(OCOC(=O)c2ccns2)OCC1(C)C` (relative stereo): the half-life in series [2] was less than 9.6 min.

As for `COC(=O)CCNC(=O)[C@@H]1O[P@](=O)(OCOC(=O)c2ccns2)OCC1(C)C` (relative stereo), in series [2], the half-life is less than 9.6 min.

In the case of `CCc1cc(C(=O)OCOP2(=O)OCC(C)(C)[C@H](C(=O)NCCC(=O)OC)O2)n(C)n1` (mixture of isomers), in series [1], the “fold change (FC)” value is 130.

As for `COC(=O)CCNC(=O)[C@@H]1OP(=O)(OCOC(=O)c2ccncc2)OCC1(C)C` (mixture of isomers), the “fold change (FC)” value in series [1] was determined as 35.

Take `COC(=O)CCNC(=O)[C@@H]1OP(=O)(OCOC(=O)c2scnc2C)OCC1(C)C` (mixture of isomers): the “fold change (FC)” value in series [1] is 44.

As to `COC(=O)CCNC(=O)[C@@H]1O[P@](=O)(OCOC(=O)c2ocnc2C)OCC1(C)C`, the half-life in series [2] was 16.2 min.

For `COC(=O)CCNC(=O)[C@@H]1O[P@](=O)(Oc2ccc(C[C@H](N)C(=O)OC)cc2)OCC1(C)C`, in series [2], the half-life was 30 min. Besides, the “fold change (FC)” value in series [1] amounted to 81.

Take `COC(=O)CCNC(=O)[C@@H]1OP(=O)(OCOC(=O)C2(C(N)=O)CC2)OCC1(C)C` (mixture of isomers): the “fold change (FC)” value in series [1] is recorded as 12.

Regarding `COC(=O)CCNC(=O)[C@@H]1OP(=O)(OCOC(=O)c2ccnn2C)OCC1(C)C` (mixture of isomers), the “fold change (FC)” value in series [1] worked out at 58.

On to `CCOC(=O)CCNC(=O)[C@@H]1O[P@@](=O)(OCOC(=O)C(C)(C)C)OCC1(C)C`, for which the half-life in series [2] is 16.8 min. Also, the “fold change (FC)” value in series [1] is recorded as 85.

In the case of `COC(=O)CCNC(=O)[C@@H]1O[P@](=O)(Oc2ccc(S(F)(F)(F)(F)F)cc2)OCC1(C)C`, the half-life in series [2] was 30 min. Moreover, the “fold change (FC)” value in series [1] came to 34.

What is called half-life is how long it takes for the measured level to halve. As usually defined, the Papp is the rate of passage across a membrane or cell layer, normalised by area and donor concentration.
